# Test results taken from ChEMBL document CHEMBL1938301, “Cyclohexane 1,3-diones and their inhibition of mutant SOD1-dependent protein aggregation and toxicity in PC12 cells” (Bioorg Med Chem, 2012).
# Active and inactive are the calls of the source.
# Key:
# [1] = Half life in Sprague-Dawley rat at 1 mg/kg, iv; assay type: ADME, organism-based; design: dose 1 mg/kg, route intravenous; conditions: in vivo
# Liver = experiment: Half life in mouse liver microsomes at 5 uM by LC-MS/MS analysis; assay type: ADME, Microsome
# How it was run: (§1)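 Incubation at 37 °C, in duplicate, with human or mouse liver microsomes (0.275 mg/mL protein) in 100 mM potassium phosphate pH 7.4 with 2 mM NADPH and 3 mM MgCl2. A minus-NADPH control was run. Samples were taken at 15 s and at 10, 20, 40 and 60 min, quenched in acidified acetonitrile with internal standard, and parent was quantified by LC-MS/MS. T1/2 = ln2/k from an exponential fit.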
# Rattus norvegicus [2] = experiment: Dose normalised AUC in Sprague-Dawley rat at 1 mg/kg, po; assay type: ADME, organism-based; design: dose 1 mg/kg, route oral; conditions: in vivo
# Caco-2 [3] = experiment: Apparent permeability from basolateral to apical side of human Caco2 cells at 50 uM after 2 hrs […]; assay type: ADME, cell-based; conditions: caco-2, 2 h
# How it was run: (§2)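 Caco-2 monolayers on collagen-coated inserts, differentiated 3 weeks. The compound is dosed at 50 μM in HEPES/HBSS/glucose buffer, apical pH 6.5 and basolateral pH 7.4. For A→B, compound and 100 μM Lucifer yellow go apical. For B→A, compound goes basolateral with Lucifer yellow apical. Incubation is 2 h. Lucifer yellow fluorescence checks monolayer integrity (<1% transport). Papp = (dQ/dt)/(c0·A), in 10−6 cm/s.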
# [4] = Clearance in Sprague-Dawley rat at 1 mg/kg, iv; assay type: ADME, organism-based; design: dose 1 mg/kg, route intravenous; conditions: in vivo
# in vivo = conditions: Sprague-Dawley, rat, po, 1 mg/kg
# [5] = Oral bioavailability in Sprague-Dawley rat at 1 mg/kg; assay type: ADME, organism-based; conditions: in vivo
# [6] = Inhibition of SOD1 G93A mutant protein aggregation-mediated cytotoxicity in rat PC12 cells expressing yellow fluorescent protein assessed as increase in cell viability; assay type: cell-based; conditions: PC-12
# Liver microsomes = experiment: Half life in human liver microsomes at 5 uM by LC-MS/MS analysis; assay type: ADME, Microsome; how it was run: as §1
# HEK293 = experiment: Cytoprotective activity against MG132-induced cytotoxicity in human HEK293 cells assessed as cell viability at 100 uM pre-treated for 24 hrs before MG132-induction measured after 48 hrs by Calcein-AM-based fluorimetry; assay type: functional
# Rattus norvegicus [7] = experiment: Dose normalised AUC in Sprague-Dawley rat at 1 mg/kg, iv; assay type: ADME, organism-based; design: dose 1 mg/kg, route intravenous; conditions: in vivo
# [8] = Volume of distribution at steady state in Sprague-Dawley rat at 1 mg/kg, iv; assay type: ADME, organism-based; design: dose 1 mg/kg, route intravenous; conditions: in vivo, read-out: Vdss
# [9] = Cmax in Sprague-Dawley rat at 1 mg/kg, po; assay type: ADME, organism-based; design: dose 1 mg/kg, route oral; conditions: in vivo
# [10] = Toxicity in mouse administered as ip starting at 5 mg/kg and doubling the compound bid each day; assay type: organism-based; design: dose 5 mg/kg, route intraperitoneal; conditions: in vivo
# How it was run: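 Maximum tolerated dose in mice by intraperitoneal injection. Dosing began at 5 mg/kg and was doubled b.i.d. each day, given once in the morning and once mid-afternoon.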
# [11] = Half life in Sprague-Dawley rat at 1 mg/kg, po; assay type: ADME, organism-based; design: dose 1 mg/kg, route oral; conditions: in vivo
# [12] = Ratio of drug level in brain to plasma in mutant SOD1 G93A transgenic mouse at 50 mg/kg, ip after 4 hrs; assay type: ADME, organism-based; design: dose 50 mg/kg, route intraperitoneal; conditions: read-out: BPR
# How it was run: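 Single i.p. bolus of 50 mg/kg in G93A SOD1 transgenic mice (18 animals). Blood and brain sampled at 0–24 h, snap-frozen in liquid nitrogen and stored at −80 °C. Brain and plasma concentrations were compared at 4 h, within the plasma plateau.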
# SH-SY5Y = experiment: Cytoprotective activity against MG132-induced cytotoxicity in human SH-SY5Y cells assessed as cell viability at 100 uM pre-treated for 24 hrs before MG132-induction measured after 48 hrs by Calcein-AM-based fluorimetry; assay type: functional
# HeLa = experiment: Cytoprotective activity against MG132-induced cytotoxicity in human HeLa cells assessed as cell viability at 100 uM pre-treated for 24 hrs before MG132-induction measured after 48 hrs by Calcein-AM-based fluorimetry; assay type: functional
# hERG (KCNH2) = hERG (KCNH2) (Homo sapiens, UniProt Q12809); experiment: Inhibition of human ERG expressed in HEK293 cells at 10 uM; assay type: cell-based; conditions: HEK293 cells expressing hERG
# [13] = Solubility of the compound in phosphate buffer saline after 1 hrs by spectrophotometry; assay type: physicochemical; conditions: phosphate buffered saline
# How it was run: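 DMSO stocks at 100× final (threefold serial dilutions) diluted into PBS and held 1 h at room temperature. Precipitate checked visually and by absorbance at 450 nm. The solubility limit was taken as the highest concentration not cloudy and with absorbance not above background.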
# [14] = AUClast in Sprague-Dawley rat at 1 mg/kg, iv; assay type: ADME, organism-based; design: time 0 - last, dose 1 mg/kg, route intravenous; conditions: plasma
# PC-12 [15] = experiment: Cytoprotective activity against MG132-induced cytotoxicity in rat PC12 cells assessed as cell viability at 100 uM pre-treated for 24 hrs before MG132-induction measured after 48 hrs by Calcein-AM-based fluorimetry; assay type: functional
# Caco-2 [16] = experiment: Apparent permeability from apical to basolateral side of human Caco2 cells at 50 uM after 2 hrs […]; assay type: ADME, cell-based; conditions: caco-2, 2 h; how it was run: as §2
# Cerebral cortex neuron = experiment: Cytoprotective activity against MG132-induced cytotoxicity in rat primary cortical neurons cells assessed as cell viability at 100 uM pre-treated for 24 hrs before MG132-induction measured after 48 hrs by Calcein-AM-based fluorimetry; assay type: functional
# How it was run: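 Neurons from E18 rat cortex (Sprague-Dawley or Fischer 344), papain-dissociated, plated at 20,000 cells/well on poly-D-lysine, cultured 5 days in Neurobasal/B27 (~90% neurons). Six-point series from 100 μM top in roughly one-third steps, 24 h pre-incubation, then MG132 100 nM final. Viability read 48 h later by Calcein-AM (1 μM, 20 min, RT) fluorescence. Active if ≥5 SD above MG132 controls.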
# PC-12 [17] = experiment: Inhibition of SOD1 G93A mutant protein aggregation-mediated cytotoxicity in rat PC12 cells expressing yellow fluorescent protein assessed as increase in cell viability relative to radicicol; assay type: cell-based; design: concentration or dose not given beside the values
# How it was run: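 PC12 cells expressing G93A SOD1-YFP; MG132 proteasome inhibition induces cytotoxic mutant SOD1 aggregates. Cell survival measured as protection read-out; efficacy expressed relative to radicicol positive control.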
# [18] = AUClast in Sprague-Dawley rat at 1 mg/kg, po; assay type: ADME, organism-based; design: time 0 - last, dose 1 mg/kg, route oral; conditions: plasma
# Plasma = experiment: Half life in mouse plasma at 5 uM by LC-MS/MS analysis; assay type: ADME, cell-free
# How it was run: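 Mouse plasma incubation at 37 °C in duplicate alongside a PBS control, with warfarin and diltiazem as controls. Time points at 15 s and 10, 20, 40 and 60 min; samples precipitated with acetonitrile containing internal standard, then LC-MS/MS. Plasma/PBS response ratio gave % remaining, fitted first-order for half-life.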
# Caco-2 [19] = experiment: Efflux ratio of permeability from basolateral to apical over apical to basolateral side in human Caco2 cells at 50 uM after 2 hrs […]; assay type: ADME, cell-based; conditions: caco-2, 2 h
# How it was run: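 Caco-2 monolayers were grown for three weeks on collagen-coated inserts and fed every 2 days. The transport buffer was 10 mM HEPES with 1.98 g/L glucose in HBSS, pH 6.5 apical and pH 7.4 basolateral. Compound was added at 50 μM on the donor side, with 100 μM Lucifer yellow apically, for 2 h. Compound was quantified by LC-MS/MS; Lucifer yellow fluorescence checked monolayer integrity. Papp = (dQ/dt)/(c0·A); ratio taken as B→A over A→B.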
# Sequence of hERG (KCNH2) (Q12809 whole entry): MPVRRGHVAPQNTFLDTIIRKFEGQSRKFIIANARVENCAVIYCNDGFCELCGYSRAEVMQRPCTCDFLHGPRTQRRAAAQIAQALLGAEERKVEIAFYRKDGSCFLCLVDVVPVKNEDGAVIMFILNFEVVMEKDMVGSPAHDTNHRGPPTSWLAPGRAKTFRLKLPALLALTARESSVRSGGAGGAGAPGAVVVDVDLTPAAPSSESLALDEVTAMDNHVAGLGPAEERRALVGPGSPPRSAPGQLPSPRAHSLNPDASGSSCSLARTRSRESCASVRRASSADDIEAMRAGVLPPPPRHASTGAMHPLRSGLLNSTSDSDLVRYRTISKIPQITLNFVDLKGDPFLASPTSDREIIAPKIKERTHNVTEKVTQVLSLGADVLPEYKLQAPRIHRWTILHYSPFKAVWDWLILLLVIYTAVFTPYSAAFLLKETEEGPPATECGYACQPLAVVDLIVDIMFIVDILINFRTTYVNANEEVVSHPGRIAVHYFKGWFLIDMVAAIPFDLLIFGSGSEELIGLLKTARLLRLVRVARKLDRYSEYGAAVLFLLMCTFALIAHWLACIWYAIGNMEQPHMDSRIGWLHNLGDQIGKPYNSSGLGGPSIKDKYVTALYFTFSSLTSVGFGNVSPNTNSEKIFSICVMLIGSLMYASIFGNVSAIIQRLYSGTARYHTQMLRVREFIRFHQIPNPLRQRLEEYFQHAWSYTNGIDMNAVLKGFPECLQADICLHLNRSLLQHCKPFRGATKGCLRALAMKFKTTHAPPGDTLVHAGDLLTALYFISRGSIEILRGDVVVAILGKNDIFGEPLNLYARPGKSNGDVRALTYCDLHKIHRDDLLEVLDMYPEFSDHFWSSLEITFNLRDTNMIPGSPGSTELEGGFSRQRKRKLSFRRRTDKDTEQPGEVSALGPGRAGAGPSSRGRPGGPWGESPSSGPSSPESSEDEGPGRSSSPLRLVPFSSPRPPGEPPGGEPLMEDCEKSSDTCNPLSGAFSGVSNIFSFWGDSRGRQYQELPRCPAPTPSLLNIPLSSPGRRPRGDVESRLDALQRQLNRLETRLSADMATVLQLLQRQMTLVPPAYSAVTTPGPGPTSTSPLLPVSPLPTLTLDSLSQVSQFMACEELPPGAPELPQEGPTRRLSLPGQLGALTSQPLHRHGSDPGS
smiles,measurement,setting,value
O=C1CC(=O)CC(c2cc(C(F)(F)F)cc(C(F)(F)F)c2)C1,half-life,[1],3.7 h
same,t1/2,Liver,>= 180 min
same,AUC/dose,Rattus norvegicus [2],1774 ng·h/mL
same,Papp,Caco-2 [3],5.7 cm'-6/s
same,clearance,[4],8.4 mL/min/kg
same,Tmax,in vivo,0.5 h
same,bioavailability,[5],89%
same,EC50,[6],700 nM
same,t1/2,Liver microsomes,>= 180 min
same,Activity,HEK293,inactive
same,AUC/dose,Rattus norvegicus [7],1996 ng·h/mL
same,Vd,[8],1.5 L/kg
same,Cmax,[9],468 ng/mL
same,MTD,[10],80 mg/kg
same,half-life,[11],3.2 h
same,Kp at 4 h,[12],0.86
same,Activity,SH-SY5Y,inactive
same,Activity,HeLa,inactive
same,inhibition at 10 µM,hERG (KCNH2),7.8%
same,solubility at 1 h,[13],≥ 500 µM
same,AUC(0-t),[14],1980 ng·h/mL
same,Activity,PC-12 [15],Active
same,Papp,Caco-2 [16],38 cm'-6/s
same,Activity,Cerebral cortex neuron,inactive
same,Efficacy,PC-12 [17],100%
same,AUC(0-t),[18],1760 ng·h/mL
CC(Oc1cc(C(F)(F)F)cc(C(F)(F)F)c1)C1CC(=O)CC(=O)C1 (racemic),t1/2,Liver,0.75 h
same,Papp,Caco-2 [3],3.1 cm'-6/s
same,t1/2,Plasma,> 1 h
same,EC50,[6],700 nM
same,t1/2,Liver microsomes,1.18 h
same,Ratio,Caco-2 [19],0.1
same,Papp,Caco-2 [16],24.8 cm'-6/s
same,Efficacy,PC-12 [17],100%
